This is a sample that favours compounds with a hit; in the whole collection about 5.1% have one here.
STAT3 act = STAT3 signaling activation; U3A cells, IL-6 STAT3-luciferase reporter, luminescence; 100% = signal with IL-6 EC80 alone; activation (% of control), % at 5.6 µM; 0.91% of 190,000 active;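 active = activation above the screen-wide mean of compound activation plus 3 SD, cut at about 130% in these data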;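 note: 0% = background luminescence of wells with medium and substrate only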
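Material: human STAT1-deficient U3A cells with stable STAT3-luciferase reporter / Probe or stimulus: IL-6 stimulus at 33 ng/mL final / Schedule: 1 h compound pre-exposure, 6 h IL-6 stimulation, 37 °C / Technique: luminescence / Read-out basis: percent of IL-6-only median luminescence / Control set: IL-6-only high control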
STAT3 inh = STAT3 signaling inhibition | U3A cells, IL-6 STAT3-luciferase reporter, luminescence; host cell line lacks STAT1 | inhibition, % at 5.5 µM | 0.89% of 190,000 active | AID 862;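 active = inhibition above the mean inhibition across all screened compounds plus 3 SD, cut at about 44% in these data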;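 note: 0% = DMSO only wells and 100% = 100 µM nifuroxazide control wells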
STAT1 blocker = STAT1 signaling inhibition; NIH 3T3 STAT1-luciferase reporter, IFN-gamma, luminescence; inhibition, % at 5.5 µM; 0.35% of 200,000 active; AID 920;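 active = inhibition above a set limit, the mean inhibition across all tested compounds plus 3 SD, cut at about 34% in these data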;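 note: 0% = IFN-gamma with DMSO and 100% = IFN-gamma with 300 µM nifuroxazide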
STAT1 act = STAT1 signaling activation. activation (% of control), % at 5.5 µM. NIH 3T3 STAT1-luciferase reporter, IFN-gamma, luminescence; 100% = IFN-gamma alone, no compound. 2.6% of 200,000 active. AID 932;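 active = activation above the screen-wide mean activation plus 3 SD, cut at about 130% in these data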;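 note: raw ratio to IFN-gamma control signal so 100% means no change and 0% no light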
NF-kB expr up = raises NF-kB expression in human neuronal cells. NF-kB reporter expression; hits give high values. fold change at 12.5 µM. 1.6% of 190,000 active. AID 1239; in the data active = fold change above about 3.3
APP 5'UTR act = activates APP 5'UTR luciferase reporter | SH-SY5Y APP 5'UTR luciferase reporter, luminescence; zero percent = DMSO vehicle wells | activation, % at 2 µM | 1% of 190,000 active;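 active = activation above a set limit, based on mean plus 3 SD of controls, cut at about 140% in these data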
Starred values were filed as active, the others as inactive.

SMILES | STAT3 act | STAT3 inh | STAT1 blocker | STAT1 act | NF-kB expr up | APP 5'UTR act
COc1ccc2nc(SCC(=O)NCC(F)(F)F)[nH]c2c1 | 97 | 5 | -9 | 107 | 1 | 15
COc1cccc2sc(NNC(=O)COc3ccccc3)nc12 | 100 | 7 | -4 | 102 | 1.1 | 12
Cc1nc(Nc2ccc3c(c2)OCCO3)c2oc3ccccc3c2n1 | 90 | 16 | -11 | 110 | 0.47 | 15
CCOC(=O)/C(N=Nc1ccc2c(c1)OCO2)=C(\C)O | 103 | 1 | -39 | 137* | 1.6 | 116
O=C(Nc1ccon1)c1cc2c(s1)CCCCCC2 | 108 | -8 | -50 | 141* | 3 | 124
CCOCC(=O)Nc1nc2ccccc2s1 | 113 | -12 | -32 | 128 | 1.9 | 24
O=C(Cc1ccccc1)Nc1nonc1NC(=O)c1ccccc1 | 114 | -10 | 9 | 92 | 3.7* | 16
O=C(CSc1ccc(Cl)cc1)Nc1cccc(-c2nnc(-c3ccco3)o2)c1 | 91 | 8 | -17 | 115 | 2.5 | 15
CCNC(=O)O/N=C(\C)c1sc(-c2ccc(Cl)cc2)nc1C | 113 | -15 | -49 | 144* | 7.1* | 160*
COCCNC(=O)C/C(C)=N/NC(=O)C(=O)NC1CCCCC1 | 101 | 1 | -6 | 103 | 1.4 | 6
Cc1ccc(C(=O)Nc2ccc3c(c2)ncn3C)cc1 | 95 | 7 | -42 | 139* | 3.5* | 140*
CCOC(=O)C(C)Sc1ncnc2c1nnn2-c1ccc(F)cc1 (configuration not stated) | 93 | 9 | -35 | 132* | 1.8 | 10
O=C(NCCOc1ccccc1Cl)c1cc(F)c(F)cc1Cl | 105 | -6 | -33 | 130* | 3.8* | 124
C/C(=N\Nc1ccc(C(F)(F)F)cn1)c1ccncc1 | 88 | 16 | -36 | 134* | 1.8 | 30
Cc1ccc(NC(=O)c2cc(-c3ccco3)on2)cc1C | 111 | -10 | -34 | 132* | 2.6 | 8
NC(=S)N/N=C1/CCSc2ccc3ccccc3c21 | 91 | 16 | 6 | 94 | 1.2 | 3
O=C(Cc1c[nH]c2ccccc12)NC1(C(=O)NC2CCCC2)CCCCC1 | 99 | 4 | 12 | 89 | 1.4 | 10
Cc1nn(Cc2c(F)c(F)c(F)c(F)c2F)c(C)c1NC(=O)c1cccc(COc2ccccc2Cl)c1 | 76 | 32 | -4 | 104 | 2.1 | 151*
O=C(NC1CCCC1)c1cc2c(ccc3ccccc32)o1 | 83 | 20 | -48 | 137* | 3.4* | 10
O=C(CSc1cccc[n+]1[O-])c1cc(Cl)ccc1Cl | 109 | -6 | -9 | 108 | 7* | -27
O=C(NCCCn1ccnc1)c1cc(-c2cccs2)on1 | 123 | -26 | -51 | 147* | 11* | 19
O=C(Nc1ccc(N2CCCCC2)cc1)c1cncc(Br)c1 | 98 | 8 | -37 | 134* | 4* | 108
CCN1CCN(CCOc2ccc(Cl)cc2)CC1 | 97 | 10 | -16 | 113 | 1.3 | 7
Cc1c(C(=O)O)cccc1-c1ccc(/C=C2/NC(=O)N(c3ccccc3)C2=O)o1 | 110 | -8 | -36 | 131* | 1.6 | 42
C/C=C/c1ccc(OCCOc2cc(C=O)ccc2OC)c(OC)c1 | 107 | -2 | -34 | 131* | 1.8 | 28
SMILES | STAT3 act | STAT3 inh | STAT1 blocker | STAT1 act | NF-kB expr up | APP 5'UTR act
O=C(CN1CCCC1)Nc1nnc(-c2cccs2)s1 | 100 | 4 | -11 | 110 | 1.6 | -5
O=C(O)c1ccc(N=NN2CCCCC2)cc1 | 98 | 5 | -40 | 135* | 1.9 | 57
Cc1nn(-c2ccc(F)cc2)c(Cl)c1/C=C/C(=O)OCC(=O)Nc1c(F)c(F)c(F)c(F)c1F | 106 | -3 | -6 | 106 | 1 | 11
Clc1ccc(SCc2cn3ccccc3n2)cc1 | 95 | 7 | -37 | 133* | 3 | 95
CCc1ccc(-c2csc(NC(=O)COC(=O)CCc3nc4ccccc4s3)n2)cc1 | 103 | -9 | -34 | 131* | 1.5 | 107
C=CCOC(=O)C1C(=O)CC(C)(O)C(C(=O)OCC=C)C1c1ccc(N(C)C)cc1 (configuration not stated) | 94 | 17 | 2 | 96 | 0.92 | 3
COc1ccc(C(=O)Nc2sc3c(c2C#N)CCN(C(C)=O)C3)cc1 | 71 | 37 | 19 | 82 | 1.5 | 8
COc1ccc(/C=N/n2c(-c3cccs3)n[nH]c2=S)cc1 | 82 | 24 | -8 | 107 | 5.2* | 8
CCCn1c(=O)n(N)c2ccccc21 | 87 | 18 | 3 | 98 | 1.2 | 20
O=[N+]([O-])c1cccnc1N/N=C/c1ccccc1O | 93 | 9 | -34 | 130* | 1.8 | -8
O=C(O)c1cccc(N/N=C/C2=C(Cl)c3cc(Cl)ccc3SC2)c1 | 87 | 20 | -28 | 126 | 5.2* | 195*
O=C(CCc1ccc(S(=O)(=O)NCCc2ccccc2)cc1)NCc1ccco1 | 102 | 2 | 3 | 97 | 0.91 | 8
CCOC(=O)c1cnn(-c2ccccc2)c1-n1cccc1C(=O)C(=O)Nc1ccccc1C(F)(F)F | 108 | -3 | -5 | 105 | 0.75 | 12
CCOc1cc(CNC2CCCC2)ccc1OCc1ccccc1Cl | 101 | 1 | 12 | 87 | 1.1 | -26
O=C(Nc1nc2ccccc2[nH]1)c1ccccc1[N+](=O)[O-] | 106 | -6 | -41 | 136* | 2.2 | 17
CN(Cc1c(C(=O)N2CCc3ccccc3C2)nc2ccc(Cl)cn12)C(C1CC1)C1CC1 | 114 | -11 | 9 | 90 | 0.92 | -29
CC(=O)N1c2ccccc2C2(O)N=C(C)SC12 (configuration not stated) | 103 | -1 | 14 | 87 | 1.2 | 31
Nc1cc2nc[nH]c2cc1N | 115 | -11 | -25 | 123 | 1.6 | 163*
O=C(NCc1ccccc1F)c1ccc2c(c1)OCO2 | 105 | 0 | 1 | 99 | 1.3 | 3
COC(=O)c1ccc(N=NN2CCOCC2)cc1 | 97 | 4 | -31 | 128 | 3 | 81
Cc1ccc(-n2nc(C)c3c2OC(N)=C(C#N)C3c2ccccc2F)cc1 (configuration not stated) | 146* | -43 | 18 | 84 | 1 | -47
Cc1ccc(C)c(NS(=O)(=O)c2cc(C(=O)Nc3ccccc3-c3ccccc3)ccc2Cl)c1 | 104 | 3 | -5 | 104 | 0.67 | 6
S=C(NCCc1ccccc1)Nc1ccc(Cl)cc1 | 95 | 4 | -4 | 106 | 1.1 | 25
O=C(O)c1cccc(Cn2c(Cl)c(/C=N/Nc3ccccc3)sc2=O)c1 | 94 | 18 | 8 | 92 | 0.94 | 7
Cc1cc(C)n2nc(C(=O)NCc3ccccc3)cc2n1 | 102 | 2 | 2 | 98 | 1.3 | 6
CC(=O)Nc1nc2cc3c(cc2s1)OCO3 | 97 | 12 | -16 | 115 | 2.2 | 57
Cc1ccccc1-c1noc(-c2ccc(Cl)cc2)n1 | 125 | -28 | -13 | 112 | 3.4* | 48
Cn1cc([N+](=O)[O-])c(C(=O)Nc2ccc(C(=O)N3CCCCC3)cc2)n1 | 86 | 20 | 5 | 95 | 1 | -21
